Experiments:
Assay type in all cases: functional, organism-based; call rule not given here
[1] = test system: Crithidia fasciculata; assay: Inhibition of dihydrosterculate synthesis in Crithidia fasciculata.; conditions: read-out: I50
Summary of the method: (§1)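 C. fasciculata (about 1 × 10⁷ organisms) was inoculated into 50 mL growth medium containing the analogue, using duplicate flasks at 3–6 concentrations plus duplicate untreated controls. Cultures were shaken at 25 °C until controls reached 6 × 10⁷ to 9 × 10⁷ organisms/mL. Harvested cells gave free fatty acids, which were converted to methyl esters. Dihydrosterculate was measured as % of total fatty acids by capillary GC-FID on BP1 and Supelcowax 10 columns.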

[2] = test system: Crithidia fasciculata; assay: The compound was tested for 50% growth inhibition against Crithidia fasciculata; conditions: read-out: I50
Summary of the method: (§2)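 Cultures were set up in 50 mL growth medium with the analogue added and inoculated with about 1 × 10⁷ C. fasciculata. Duplicate flasks were run at each of 3–6 concentrations, with duplicate controls. Flasks were shaken at 25 °C, and growth was followed as absorbance change at 535 nm against uninoculated medium (1.0 = 7 × 10⁷ organisms/mL). Runs ended when controls reached 6 × 10⁷ to 9 × 10⁷ organisms/mL.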

[3] = test system: Crithidia fasciculata; assay: Inhibition of dihydrosterculate synthesis in Crithidia fasciculata; No inhibition; summary of the method: as §1
[4] = test system: Crithidia fasciculata; assay: The compound was tested for 50% growth inhibition against Crithidia fasciculata; No inhibition; summary of the method: as §2

IC50 [1] [µM]	Compound	IC50 [2] [µM]	I50 [3]	I50 [4]
8	CCCCCCCCCSCCCCCCCC(=O)NCC(O)CO (centres undefined)	> 100	–	–
12	CCCCCCCCSCCCCCCCCC(=O)NCC(O)CO (centres undefined)	17	–	–
–	CCCCCCCCCCCCCCCCCC(=O)NCC(O)CO (centres undefined)	–	Not Active	Not Active
–	CCCCCCCCC[S+]([O-])CCCCCCCC(=O)O (centres undefined)	> 100	Not Active	–
0.4	CCCCCCCCCCSCCCCCCC(=O)O	0.8	–	–
0.9	CCCCCCCCCSCCCCCCCC(=O)O	> 100	–	–
4	CCCCCCCCSCCCCCCCCC(=O)O	10	–	–
–	CCCCCCCC[S+]([O-])CCCCCCCCC(=O)O (centres undefined)	> 100	Not Active	–
3	CCCCCCCSCCCCCCCCCC(=O)O	3	–	–
–	CCCCCCCCCCCCCCCCCC(=O)O [STEARIC ACID]	–	Not Active	–

— ChEMBL document CHEMBL1124227, “Effects of sulfur-containing analogues of stearic acid on growth and fatty acid biosynthesis in the protozoan Crithidia fasciculata” (J Med Chem, 1988)
